Screening data deposited in PubChem by several laboratories.
STEP inh – inhibitors of human striatal-enriched phosphatase STEP; AID 588621; P54829; inhibition, % at 20 µM; recombinant STEP, OMFP fluorogenic substrate, fluorescence; hit rate 0.25% among 360,000;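 active means inhibition at 20 µM, scaled per plate between control wells, above about 37%, limit read from the data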;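 further: 0% = DMSO with enzyme and substrate and 100% = substrate only without enzyme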
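Assay system: isolated STEP enzyme / Timing: 20 min at room temperature, dark / Doses: 20 µM, 1% DMSO / Technique: fluorescence intensity, excitation 480 nm, emission 540 nm / Reagent: fluorogenic phosphatase substrate OMFP at 25 µM final / Measure: percent inhibition scaled to no-enzyme and uninhibited-enzyme controls, plate-pattern corrected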
Scp1 inh – Scp-1 (human) phosphatase inhibition; Q9GZU7; Recombinant Scp1, phosphopeptide, malachite green phosphate absorbance; inhibition, % at 20 µM; hit rate 0.88% among 340,000;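 active means inhibition above about 50% at 20 µM, limit read from the data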;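 further: plate controls were DMSO wells with enzyme for no effect and wells lacking enzyme for full effect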
Target sequence (Q9GZU7 76-261 limits assumed): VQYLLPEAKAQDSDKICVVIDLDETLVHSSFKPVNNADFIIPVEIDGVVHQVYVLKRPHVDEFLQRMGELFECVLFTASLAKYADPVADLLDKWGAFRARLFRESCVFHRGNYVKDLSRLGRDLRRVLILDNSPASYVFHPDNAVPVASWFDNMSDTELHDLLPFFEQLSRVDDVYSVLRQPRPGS
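Material – SCP-1 phosphatase catalytic domain, residues 76-261 · Buffer or medium – Acidic Tris acetate buffer with magnesium and detergent · Also added – Phospho 17-mer peptide substrate · Compound – single 20 µM dose, 1% DMSO · Times – 45 min room-temperature reaction, 5 min colour, 30 min stabiliser · Technique – Phosphate-binding colour reagent, absorbance read at 630 nm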
DNMT1 block – inhibitors of human DNMT1; hit rate 0.83% among 360,000; P26358; AID 588458; inhibition (reported as % activation of signal), % at 10 µM; DNMT1 molecular beacon, Hinp1I cleavage, fluorescence; in the data active means inhibition above about 50%
SUMO1-SIM PPI – alters human SUMO1 binding to SIM partners. hit rate 0.33% among 360,000. SUMO1 binding to a labelled peptide, TR-FRET, 1 h. inhibition, % at 20 µM. AID 602429; in the data active means inhibition above about 37%
Target sequence (P63165 whole entry, looked up): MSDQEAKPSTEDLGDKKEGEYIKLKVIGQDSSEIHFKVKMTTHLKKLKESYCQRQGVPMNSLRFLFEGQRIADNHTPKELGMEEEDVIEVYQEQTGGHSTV
LMPTP block – LMPTP (human) inhibition; P24666; recombinant LMPTP-A, OMFP fluorogenic substrate, fluorescence intensity; inhibition, % at 20 µM; hit rate 0.22% among 360,000; AID 651560;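 active means compounds that cut the enzyme signal by at least half of the control window in the single-dose screen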;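 further: plate controls were DMSO wells with enzyme plus substrate for no effect and substrate without enzyme for full effect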
Target sequence (P24666 whole entry, looked up): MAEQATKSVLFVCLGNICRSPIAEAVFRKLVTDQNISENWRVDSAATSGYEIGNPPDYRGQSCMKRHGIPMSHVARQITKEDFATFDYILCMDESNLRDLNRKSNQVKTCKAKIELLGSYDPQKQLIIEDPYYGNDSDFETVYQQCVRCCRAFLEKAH
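material = LMPTP-A | quantity = 0.625 nM enzyme | reagent = OMFP substrate, 400 µM final | buffer or medium = Bis-Tris pH 6.0, DTT, detergent | detection = endpoint fluorescence intensity from OMFP dephosphorylation | dosing = single 20 µM dose | read-out basis = % inhibition relative to no-enzyme and uninhibited control wells | control set = no-enzyme and uninhibited controls | timing = 50 min at room temperature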
CFTR F508del cor – CFTR F508del correction in bronchial cells. CFBE cells, YFP halide quenching; stimulated with forskolin plus potentiator P3; % fluorescence drop versus neutral controls. activity (quench increase), % at 7.58 µM. hit rate 0.36% among 350,000. AID 720511;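 active means mean added fluorescence quench of at least 8% versus neutral control, with both replicates also reaching 8%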;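 further: cells transiently co-express mutant CFTR-F508del with the halide-sensitive YFP; corrector assay measuring rescue of mutant channel to the surface after 24 h compound exposure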
Scp-1 conf – confirmation of human Scp-1 phosphatase inhibitors. shares compounds with Scp1 inh. recombinant SCP-1 catalytic domain, phosphate release, malachite green absorbance. inhibition, % at 20 µM. hit rate 61% among 2,500. AID 540281;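 further: plate controls were DMSO with enzyme for no effect and buffer wells lacking enzyme for full effect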
MG interference – counter-screen for Scp-1 inhibitors: colorimetric interference | shares compounds with Scp1 inh | Colorimetric interference counterscreen, malachite green absorbance 630 nm | apparent inhibition (interference), % at 20 µM | 2,500 tested, under 10 active | AID 540313;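 further: compounds added after enzyme reaction finished so only phosphate colour detection is probed; plate controls were DMSO wells with completed Scp-1 reaction for no effect and substrate wells lacking enzyme for full effect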
Scp1 DSF – Scp-1 (human) binding by thermal shift; shares compounds with Scp1 inh; Recombinant SCP1, Sypro Orange thermal shift Tm; AID 540329; thermal shift relative to vanadate control, % at 40 µM; hit rate 25% among 1,500;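 active means substances whose mean melting-temperature shift, as a percentage of the reference inhibitor's shift, reaches about 5.3%, limit read from the data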;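 further: 0% = Tm of DMSO wells and 100% = Tm with sodium orthovanadate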
An asterisk follows results filed as active; nt = no result given. An excerpt weighted towards active compounds, which were near 1.6% of everything screened.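 How the source made its calls, unless noted: active means inhibition of at least 30% at 20 µM; inactive means the rest.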

SMILES	STEP inh	Scp1 inh	DNMT1 block	SUMO1-SIM PPI	LMPTP block	CFTR F508del cor	Scp-1 conf	MG interference	others
COc1ccc(N2CC(C(=O)Nc3ccc(S(=O)(=O)N4CCCC4)cc3)CC2=O)cc1 (stereo not drawn)	-1.3	53.5*	-5.3	1.4	-0.4	-1.6	-23.4	-20.0
C[C@@H]1CN([C@@H](C)CO)C(=O)c2cccc(N(C)C)c2O[C@@H]1CN(C)Cc1ccc(-c2ccccc2)cc1	nt	nt	nt	nt	nt	-0.2	nt	nt
Cn1c(NNC(=O)c2cccc3ccccc23)cc(=O)n(C)c1=O	-0.4	-1.2	-4.9	-10.1	-1.7	5.1	-3.8	0.9
C[C@H](CO)N1C[C@H](C)[C@H](CN(C)Cc2ccncc2)Oc2c(NS(=O)(=O)c3ccc(F)cc3)cccc2C1=O	nt	nt	nt	nt	nt	-6.3	nt	nt
C[C@@H]1CN([C@H](C)CO)C(=O)c2cc(NC(=O)Nc3ccc(C(F)(F)F)cc3)ccc2O[C@@H]1CN(C)CC1CC1	nt	nt	nt	nt	nt	1.3	nt	nt
COc1ccc(/C=C2\SC(=S)N(CCCC(=O)Nc3ccc(O)cc3)C2=O)cc1	-3.0	-10.7	-13.6	-25.2	-0.2	-0.3	nt	nt
CN(Cc1ccccc1)C(=O)COC(=O)/C=C/c1ccco1	8.2	64.5*	31.6	-11.9	11.8	-3.6	62.3*	-8.7	Scp1 DSF=-12.6
CC(=O)c1ccccc1C(=O)N1CCCC(N2CCN(Cc3ccc4c(c3)OCO4)CC2)C1 (stereo not drawn)	-0.8	65.0*	3.8	-3.0	1.7	2.7	-10.0	-13.1
C[C@H]1CCCCO[C@@H](CN(C)Cc2ccccc2)[C@@H](C)CN([C@@H](C)CO)C(=O)c2cc(NC(=O)C3CCCCC3)ccc2O1	nt	nt	nt	nt	nt	-1.0	nt	nt
CC(C)CCN1CC(C(=O)NCCC2=CCCCC2)CC1=O (stereo not drawn)	-2.0	-0.4	2.9	3.1	-0.6	-1.9	-20.9	-19.2
CC(C)CC#Cc1ccc([C@H]2[C@H](CO)N3C(=O)CN(C(=O)c4cccc(F)c4)C[C@@H]23)cc1	nt	nt	nt	nt	nt	6.9	nt	nt
CCCCN(C(=O)C1CC(=O)N(Cc2ccc(C)cc2)C1)c1c(N)n(CC(C)C)c(=O)[nH]c1=O (stereo not drawn)	-1.7	-7.2	0.3	-0.6	-0.5	4.6	-11.1	-6.0
CC1CCN(C(=O)COC(=O)/C=C/c2ccc(Br)o2)CC1	0.8	-3.6	22.6	-13.0	8.3	2.1	nt	nt
CC[N+]1=CN(c2ccccc2)C(C)=CC1(C)C	-3.3	77.7*	-4.0	2.0	-3.5	-2.0	85.5*	-12.3	Scp1 DSF=-23.6
COc1ccc(CCNC(=O)c2cc(-c3ccco3)nc3ccccc23)cc1	nt	86.6*	nt	nt	nt	-0.8	72.7*	-6.2	Scp1 DSF=4.5
COCC(=O)Nc1ccc2c(c1)C(=O)N(C)[C@H]1CC[C@@H](CC(=O)NCC(F)(F)F)O[C@H]1CO2	nt	nt	nt	nt	nt	0.5	nt	nt
Cc1ccc(NC(=O)CS(=O)CC(=O)Nc2ccc(N3CCOCC3)cc2)cc1Cl (stereo not drawn)	22.2	96.9*	-3.3	1.2	2.2	nt	69.7*	-19.7	Scp1 DSF=2.5
COCC(=O)N1C[C@H](C)[C@H](OC)CN(C)C(=O)c2cc(NC(=O)c3ccccc3)ccc2OC[C@H]1C	nt	nt	nt	nt	nt	-1.2	nt	nt
CC(=O)N(C)C[C@H]1Oc2cc(C#Cc3cccc(F)c3)ccc2S(=O)(=O)N([C@@H](C)CO)C[C@@H]1C	nt	nt	nt	nt	nt	-2.9	nt	nt
CN(C)CC(=O)Nc1ccc2c(c1)[C@H]1C[C@@H](CC(=O)NCc3cccnc3)O[C@H](CO)[C@H]1O2	nt	nt	nt	nt	nt	0.3	nt	nt
Cc1ccc(NC(=O)CSc2nc(-c3ccco3)nc3cc(=O)[nH]n23)c(Cl)c1	8.6	70.8*	32.9	11.0	4.4	-0.3	48.1*	-15.3	Scp1 DSF=-2.1
Cc1ccc(S(=O)(=O)N[C@H]2CC[C@H](CCn3cc(-c4cccnc4)nn3)O[C@H]2CO)cc1	nt	nt	nt	nt	nt	2.2	nt	nt
CSCCC(NC(=O)COc1ccccc1)C(=O)N(C)CC(=O)Nc1ccc(Cl)cc1 (stereo not drawn)	-2.4	-4.6	-0.4	-0.8	-1.4	-0.8	nt	nt
C=CCNC(=O)COC(=O)c1c2c(nc3ccccc13)CCC2	1.5	66.4*	24.2	-3.1	2.7	2.3	65.4*	-11.2	Scp1 DSF=9.5*
CC[n+]1c(/C=C/c2ccc(OC)c(OC)c2)ccc2ccccc21	-0.5	22.6	-0.6	-33.8	-0.6	2.7	nt	nt
SMILES	STEP inh	Scp1 inh	DNMT1 block	SUMO1-SIM PPI	LMPTP block	CFTR F508del cor	Scp-1 conf	MG interference	others
CCCc1ccc(C(=O)NC(=O)c2ccccc2O)cc1	48.1*	67.3*	-2.4	1.6	37.0	0.7	88.6*	-14.5	Scp1 DSF=-8.9
O=S(=O)(c1ccccc1)N1CCCCN2[C@H](CO)[C@H](c3ccc(C#Cc4cccnc4)cc3)[C@@H]2C1	nt	nt	nt	nt	nt	2.2	nt	nt
CN1C(=O)c2cc(NC(=O)Nc3ccc(Cl)cc3)ccc2OC[C@H]2O[C@H](CC(=O)O)CC[C@H]21	nt	nt	nt	nt	nt	-1.2	nt	nt
CCOC(=O)/C=C1\CC(C(=O)OCC)Oc2c(OC)cccc21 (stereo not drawn)	-1.3	103.5*	6.6	-4.6	-0.7	0.0	66.6*	-15.6	Scp1 DSF=-14.2
Cc1ccc([N+](=O)[O-])cc1-c1ccc(/C=N/NC(=O)c2cc3c(ccc4ccccc43)o2)o1	2.8	2.9	49.6	37.6	3.2	nt	nt	nt
CN(C)/C=C1\Oc2ccc3ccccc3c2C1=O	0.4	-7.2	-1.7	-13.1	0.5	-0.4	nt	nt
COCCN(C(=O)C1CCN(C(=O)c2ccccc2C)CC1)c1c(N)n(CC(C)C)c(=O)[nH]c1=O	-3.6	63.3*	5.5	0.6	-2.3	2.4	76.7*	-17.3	Scp1 DSF=-0.9
CO[C@@H]1CN(C)C(=O)c2ccc(NC(=O)C3CCCC3)cc2OC[C@H](C)N(S(C)(=O)=O)C[C@H]1C	nt	nt	nt	nt	nt	4.2	nt	nt
C[C@H]1CN([C@@H](C)CO)C(=O)Cc2cc(NC(=O)Nc3ccccc3)ccc2O[C@@H]1CN(C)C(=O)Nc1ccc(F)cc1	nt	nt	nt	nt	nt	3.1	nt	nt
FC(F)(F)c1cnc(/C=C/Nc2ccccc2Cl)c(Cl)c1	8.3	-2.0	2.5	-0.5	1.8	nt	nt	nt
Cc1ccc2c(CC(=O)OCc3csc(C)n3)coc2c1	1.6	1.4	-1.5	-0.9	-2.3	nt	nt	nt
Cc1ccc(C(=O)O)cc1NC(=S)NC(=O)c1ccc(COc2ccccc2)cc1	9.2	50.3*	2.7	-2.9	2.4	0.1	36.8*	-26.2	Scp1 DSF=-8.1
